High-throughput results deposited in PubChem by several laboratories.
TAAR1 antag = human TAAR1 antagonism. CHO RD-HGA16 TAAR1, Fluo-8 calcium fluorescence, antagonist. inhibition, % at 3 µM. actives 1.5% (n = 360,000). AID 624466;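 active = inhibition above a per-plate cutoff, the mean inhibition of test compounds on that plate plus 3 SD, cut at about 49% in these data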
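Test system – hTAAR1-expressing CHO RD-HGA16 cells, Gα16-coupled · Reagent – β-PEA at EC80 concentration, post-compound challenge · Compound dosing – 3 µM, single point · Timing – 140 s kinetic read after compound, 140 s after agonist · Detection – Fluo-8 intracellular calcium dye fluorescence, real-time kinetic reads · Control set – DMSO and EC80 PEA controls · Repeats – n of 1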
LANA-H2B inh = blocks KSHV LANA binding to histone H2A/H2B; inhibition, % (concentration not given with the values); cell-free LANA-H2A/H2B peptide, fluorescence polarization; actives 0.6% (n = 320,000); in the data active = inhibition mostly above about 10%, no sharp cut-off; inactive = mostly below about 6.7%
TRPML3 agonist = agonists of human TRPML3 channel; AID 1448; HEK293 TRPML3-YFP, Fluo-8 calcium fluorescence; 100% = the carbachol control signal; activation, % at 3 µM; Q8TDD5; actives 0.29% (n = 220,000);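 active = activation above its plate's cutoff, the mean activation of the plate's test wells plus 3 SD, cut at about 12% in these data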
Target sequence (Q8TDD5 whole entry, looked up): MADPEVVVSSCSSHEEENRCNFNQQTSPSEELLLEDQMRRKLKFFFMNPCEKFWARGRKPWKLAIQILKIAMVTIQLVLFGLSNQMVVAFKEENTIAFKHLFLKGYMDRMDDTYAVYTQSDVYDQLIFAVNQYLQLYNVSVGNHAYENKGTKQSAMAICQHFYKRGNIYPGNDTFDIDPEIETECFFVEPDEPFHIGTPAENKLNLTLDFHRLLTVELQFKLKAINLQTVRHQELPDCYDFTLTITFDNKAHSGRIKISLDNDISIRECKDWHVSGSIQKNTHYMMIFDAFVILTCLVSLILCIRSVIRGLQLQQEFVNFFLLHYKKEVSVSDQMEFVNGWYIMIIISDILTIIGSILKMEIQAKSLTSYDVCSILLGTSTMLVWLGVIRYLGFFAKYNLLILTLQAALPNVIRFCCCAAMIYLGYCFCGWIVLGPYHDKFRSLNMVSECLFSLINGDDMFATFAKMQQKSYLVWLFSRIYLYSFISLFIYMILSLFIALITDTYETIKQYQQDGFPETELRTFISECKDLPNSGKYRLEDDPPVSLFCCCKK
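Test system: HEK293 cells stably carrying human TRPML3-YFP; Doses: single dose, 3 µM final nominal compound, 0.3% DMSO final; Schedule: dye loading 1 h 37 °C then 30 min ambient, 125 s read; Technique: Fluo-8 calcium fluorescence; Benchmarks: high control carbachol 87 µM, low control DMSO.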
TAAR1 ag = human TAAR1 agonism | Q96RJ0 | CHO RD-HGA16 TAAR1, Fluo-8 calcium fluorescence; vehicle wells 0%, saturating PEA agonist 100% | activation, % at 3 µM | actives 0.99% (n = 360,000);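 active = activation above the mean activation of all test compounds in the run plus 3 SD, cut at about 38% in these data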
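Test system: RD-HGA16 (CHO) cells co-expressing Gα16 and hTAAR1; dosing: one-point dosing at 3 µM (nominal); timing: 17-24 h seeding, 75 min 37 °C dye, 30 min RT; signal: kinetic Fluo-8 calcium fluorescence; read-out basis: % activation relative to PEA EC100 response; controls: DMSO and PEA EC100; replicates: n 1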
GPR7 antagonist = blocks human GPR7 receptor signaling. AID 1861. inhibition, % at 4.4 µM. P48145. GPR7-expressing cells, fluorescence antagonist assay. actives 1.1% (n = 290,000); in the data active = inhibition above about 16%, passing the limit was not always enough;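 also: cells stimulated with the agonist NPW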
zfTRPN1 agonist = zebrafish TRPN1 (NompC) channel agonism; HEK293 zebrafish TRPN1-YFP, Fluo-8 calcium fluorescence; 100% = response to 87 µM carbachol; activation, % at 3 µM; actives 0.18% (n = 220,000); AID 1424;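 active = activation above its plate's cutoff, the mean activation of test wells on that plate plus 3 SD, cut at about 19% in these data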
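Material: zebrafish TRPN1-YFP in HEK293 cells; Doses: single test compound dose, 3 µM nominal, 0.3% DMSO; Timing: dye loading 1 h at 37 °C, then 30 min room temperature; Technique: intracellular calcium fluorescence with Fluo-8; Benchmarks: high carbachol 87 µM, low DMSO alone.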
GPR7 antag conf = confirmation of human GPR7 antagonists | shares compounds with GPR7 antagonist | GPR7-expressing cells, calcium fluorescence antagonist mode | inhibition, % at 4.4 µM | actives 52% (n = 2,400) | AID 1952; in the data active = inhibition above about 24%;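 also: stimulated with the GPR7 agonist NPW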
MCHR1 antag = counter-screen for GPR7 antagonists: antagonists of human MCHR1; shares compounds with GPR7 antagonist; MCHR1-expressing cells, fluorescence antagonist assay; inhibition, % at 4.4 µM; actives 62% (n = 2,400); AID 2148; in the data active = inhibition above about 22%
Numbers stand for hits; – = inactive; · = no result given. A selection: hits, their analogues and other compounds. The true share with any hit is near 3.4%.

SMILES	TAAR1 antag	LANA-H2B inh	TRPML3 agonist	TAAR1 ag	GPR7 antagonist	zfTRPN1 agonist	GPR7 antag conf	MCHR1 antag
Fc1ccccc1CNCC1CCCO1 (stereo not given)	–	·	·	–	–	·	·	·
CCn1c(NC(=O)c2ccc(C)cc2)c2ccccc2nc1=O	–	–	–	–	32	–	–	–
COc1ccc(C(CCNCc2ccc(OC)c(OC)c2)c2ccc(F)cc2)cc1 (stereo not given)	–	–	–	–	31	–	52	80
O=C1NC(=S)S/C1=C/c1ccc(N2CCOCC2)o1	·	–	–	·	–	–	·	·
Cc1cccc(C)c1NC(=O)CSc1ncnc2[nH]ncc12	–	–	·	–	·	·	·	·
CC1(C)CN(Cc2ccccc2)C(=O)[C@H]1CC(=O)Nc1ccc(Br)cc1	–	·	·	–	·	·	·	·
CCOc1ccc(Oc2c(/C=N/NC(=O)COc3ccccc3OC)c(C)nn2-c2ccccc2)cc1	–	–	–	–	35	–	33	47
COc1cc2ccccc2cc1C(=O)N(CCN(C)C)c1nc2ccc(Br)cc2s1	–	–	·	–	26	·	29	36
Nc1[nH]c(C(=O)c2ccc(Br)cc2)c(-c2ccc(Cl)cc2)c1C(=O)NCCc1c[nH]c2ccccc12	–	·	·	–	·	·	·	·
CCc1ccc(Nc2n[n+](-c3ccccc3)c(-c3ccc(N(CC)CC)cc3)s2)cc1	50	–	·	50	62	·	88	83
CCOc1ccccc1CNC(=O)c1cc2occc2n1C	–	–	–	–	24	–	–	–
CCc1cnc(Nc2nc(C(N)Cc3ccc(F)cc3)cs2)nc1 (stereo not given)	–	·	·	–	·	·	·	·
COC(=O)CC#C[C@H](C)[C@@H](NS(C)(=O)=O)C(C)(C)COCc1ccccc1	–	·	·	–	·	·	·	·
CCC(C)(C)NC(=O)CN(C(=O)CCC(=O)Nc1nccs1)c1ccc2c(c1)OCCO2	–	–	·	–	–	·	·	·
CCSc1ncc(/C=N/Nc2ccccc2)n1C	–	–	–	–	–	–	·	·
CCc1ccc2[nH]c(=O)c(C(c3nnnn3Cc3ccc(OC)cc3)N3CCOCC3)cc2c1 (stereo not given)	–	·	–	–	28.6	–	–	–
COc1ccc(CN2CCN(CC(O)Cn3c4ccccc4c4ccccc43)CC2)cc1 (stereo not given)	–	–	–	–	23	–	47	68
COc1ccc2[nH]c3c(c2c1)CCN1C(=O)N([C@@H](C)C(=O)NC2CCCCC2C)C(=O)[C@]31C (stereo not given in full)	–	–	·	–	23	·	–	58
Cc1cn2c(=O)c(C(=O)N3CCN(c4ccccc4)CC3)cnc2s1	–	–	·	–	·	·	·	·
COC(=O)CSc1nc(N)c(C#N)c(-c2ccc(O)cc2)c1C#N	–	–	–	–	–	–	·	·
Cc1nnc(-n2cccc2)s1	–	·	·	–	·	·	·	·
COC(=O)c1cc2c(c3c4ccccc4n(S(=O)(=O)c4ccc(OC)cc4)c13)C(=O)N(Cc1ccc(N(C)C)cc1)C2	–	·	·	–	·	·	·	·
O=C(CSc1nc(O)c(C2CCCCC2)c(=O)[nH]1)Nc1ccccc1Cl	–	–	·	–	–	·	·	·
CCc1cc(=O)oc2c3c(cc(OCC(=O)NCc4ccco4)c12)OC(C)(C)CC3	·	–	·	·	41	·	–	32
CCN(Cc1ccccc1)C(c1ccccn1)c1nnnn1C(C)(C)CC (stereo not given)	–	–	–	–	22	–	25	56
SMILES	TAAR1 antag	LANA-H2B inh	TRPML3 agonist	TAAR1 ag	GPR7 antagonist	zfTRPN1 agonist	GPR7 antag conf	MCHR1 antag
COC(=O)c1ccc(-c2ccc(/C=N/NC(=O)CC3(C)OCCCO3)o2)cc1	–	–	–	–	24	–	–	–
CN(Cc1ccccc1)C(=O)COc1cccnc1[N+](=O)[O-]	–	–	·	–	–	·	·	·
CC(=O)c1ccc(S(=O)(=O)N2CCN(C(=O)CSc3ccc(C)c(C)c3)CC2)cc1	–	–	·	–	35	·	–	–
Cc1cc(NC(=O)CSc2nc(CCC3CCCC3)nc3ccccc23)no1	–	–	–	–	–	–	·	·
Cc1cccc2sc(N(CCCN(C)C)C(=O)CCc3ccccc3)nc12	–	·	–	–	23	–	61	56
O=C(Cn1c2ccccc2c(=O)c2ccccc21)N/N=C/c1cc([N+](=O)[O-])ccc1N1CCCCCC1	–	–	–	–	–	–	·	·
Cc1ccccc1S(=O)(=O)N1CCCc2nc(-c3ccccc3)ccc21	–	·	·	–	·	·	·	·
Nc1cc(Cl)ccc1C(=O)OCC(=O)N1CCCC1	–	–	·	–	–	·	·	·
COc1cc(CNCCO)cc(Cl)c1OCc1ccccc1Cl	–	–	–	–	–	–	·	·
CN(C)CCN(C(=O)c1ccc2c(c1)OCCO2)c1nc2ccc(Cl)cc2s1	–	–	–	–	–	–	·	·
Cc1ccc2sc(N(CCCN(C)C)C(=O)CCS(=O)(=O)c3ccccc3)nc2c1C	–	–	·	–	48	·	43	51
O=C(Cn1cnc2c(nnn2-c2ccccc2)c1=O)NCc1ccc(F)cc1	–	–	–	–	–	–	·	·
CC(=O)Nc1cc2c(cc1[N+](=O)[O-])-c1ccc(F)cc1C2	–	·	·	–	·	·	·	·
CCCCC(Nc1ncnc2ccccc12)C(=O)O (stereo not given)	–	–	–	–	22.8	–	–	–
COc1cccc(CN(C)C(=O)[C@@H](Cc2ccccc2)NC(=O)[C@H]2O[C@@H](n3ccc(=O)[nH]c3=O)[C@H](O)[C@@H]2O)c1	–	·	·	–	·	·	·	·
Cc1nc(C(=O)Nc2ccc(Cl)cc2)nn1-c1ccc([N+](=O)[O-])cc1	–	–	–	–	31	–	–	–
Oc1ccc(N2CCN(C(=S)NCCc3ccccc3)CC2)cc1	–	–	–	–	–	–	·	·
Nc1cc2c3ccccc3ccc2c2ccccc12	–	·	·	–	·	·	·	·
Cc1ccc(OCCn2c(CCCO)nc3ccccc32)cc1	–	–	–	–	23	–	–	–
O=C(Nc1ccc2c(c1)OCCO2)C(c1ccncc1)n1c(=O)c(-c2cc3ccccc3[nH]2)nc2ccccc21 (stereo not given)	–	·	·	–	·	·	·	·
Cc1ccc(SCC(=O)Nc2ccc(N3CCN(c4ccccc4)CC3)c(F)c2)cc1	–	–	–	–	–	–	·	·
Fc1ccc2cnc(-c3ccccc3)c(-c3cc(C(F)(F)F)cc(C(F)(F)F)c3)c2c1	–	–	·	–	·	·	·	·
COc1ccccc1NC(=O)CSc1nc2ccccc2n1C(C)=O	–	–	–	–	21	–	–	–
C[C@]12CC[C@@H]3c4ccc(O)cc4CC[C@H]3[C@@H]1CC[C@@H]2O	–	–	–	–	–	–	·	·
Cc1ccc(C(=O)NCCN2C3=NC[C@@H](Cc4ccccc4)N3C[C@H]2Cc2ccc(O)cc2)cc1Br	–	–	–	–	49	–	53	48
